Compound activity: PubChem BioAssay, several laboratories
Measles CPE: protection of cells from measles virus. Measles virus-infected cells, CPE protection, absorbance. protection (pct of control), % at 4 µM. hit rate 1.5% among 140,000. AID 841; in the data active = protection mostly above about 24%, no sharp cut-off; inactive = mostly below about 26%
HMGR II inh: inhibitors of class II HMG-CoA reductase from Enterococcus faecalis | inhibition, % at 10 µM | hit rate 0.41% among 190,000 | purified E. faecalis HMGR, NADPH absorbance 340 nm kinetic;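 active = inhibition above a set limit, the median over all tested compounds plus 3 SD, cut at about 9.5% in these data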;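 note: enzyme runs in reverse so mevalonate oxidation gives rising NADPH absorbance; 0% = complete reaction with DMSO and 100% = background rate lacking mevalonate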
Yeast growth inh: chemicals that inhibit yeast BB579 growth in restrictive medium (lifespan-shortening candidates); S. cerevisiae BB579 growth, OD615, 48 h; inhibition, % at 10 µM; hit rate 0.51% among 140,000;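 active = inhibition above a set limit, 3 SD over the mean compound inhibition, cut at about 44% in these data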
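System: DeaD yeast strain BB579; buffer or medium: CSMM-D dextrose restrictive medium; technique: OD at 615 nm; schedule: 4 h cell preincubation, 48 h compound exposure, 30 °C humidified; doses: single 10 µM dose; controls: amphotericin B 10 µg/mL, positive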
Yeast life ext: yeast lifespan extension; inhibition of the nicotinamide effect, % at 10 µM; hit rate 0.68% among 130,000; S. cerevisiae growth with nicotinamide, OD615; deaD strain in restrictive glucose medium; AID 775;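 active = inhibition above a set limit, placed 3 SD over the median of all compounds, cut at about 26% in these data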;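 note: 0% = nicotinamide-treated wells and 100% = cells grown without nicotinamide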
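Material: Modified budding yeast, DeaD strain | Medium: Restrictive glucose medium | Probe or stimulus: 1.5 mM nicotinamide | Dosing: Single dose 10 µM compound, 0.25% DMSO | Times: 48 h at 30 °C | Technique: OD615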
Rad51 HR inh: Rad51 (human) homologous recombination inhibition; Q06609; hRad51 DNA strand exchange, fluorescence dequenching; inhibition, % at 10 µM; hit rate 0.085% among 200,000; AID 1385;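 active = inhibition above 40% at the single screening dose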;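 note: 0% = DMSO control wells and 100% = blanks with heterologous ssDNA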
Target sequence (Q06609 whole entry, looked up): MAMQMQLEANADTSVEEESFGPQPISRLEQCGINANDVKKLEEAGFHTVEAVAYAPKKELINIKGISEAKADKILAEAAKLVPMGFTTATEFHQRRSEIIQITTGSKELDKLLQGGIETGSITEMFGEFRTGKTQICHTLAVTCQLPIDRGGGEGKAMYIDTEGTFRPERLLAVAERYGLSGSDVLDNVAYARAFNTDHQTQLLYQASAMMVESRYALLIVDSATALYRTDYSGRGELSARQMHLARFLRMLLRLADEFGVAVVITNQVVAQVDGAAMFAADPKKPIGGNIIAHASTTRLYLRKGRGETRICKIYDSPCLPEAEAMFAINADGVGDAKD
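Test system: preformed human Rad51 ssDNA filaments. Compound dosing: single dose, 10 µM final compound. Incubation: filaments 15 min 37 °C, then compound 30 min. Technique: FRET fluorescence dequenching, excitation 485 nm, emission 520 nm. Read-out basis: percent inhibition from fluorescence, normalised to plate control and blank means. Benchmarks: plate controls and plate blanks.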
Arbovirus anti: arbovirus infection inhibition | arbovirus infection cell-based antiviral screen | hit rate 0.37% among 200,000 | inhibition, % at 10 µM; in the data active = inhibition above about 30%
* hit, by the source's call; . = no result given. Shown are actives, neighbours in structure and some others; about 2.4% of the full set was active somewhere.

SMILES | Measles CPE | HMGR II inh | Yeast growth inh | Yeast life ext | Rad51 HR inh | Arbovirus anti
CCOc1ccc2nc(NS(=O)(=O)Cc3ccccc3)sc2c1 | 5.9 | -1.3 | -51.9 | -5.3 | -4.6 | -10.5
COc1ccc(C2C(=O)c3ccccc3C2=O)cc1 | 31.7 | 0.3 | -28.4 | 31.9* | -8.8 | -9.5
CCOc1ccc2nc(NC(=O)C3=NN(c4ccccc4)C(=O)CC3)sc2c1 | . | -0.2 | . | . | 9.8 | 52.3*
Cc1ccccc1NC(=S)NCc1ccc2c(c1)cc(C)n2C | 4.9 | 15.3* | -48.6 | 5.1 | -2.3 | 1.9
COc1ccc(CNC(=O)C(NC(C)=O)C(=O)Nc2ccc(C(C)C)cc2)cc1 (configuration not stated) | . | 11.6* | . | . | -5.3 | -14.1
CCOc1ccc(C(=O)Nc2cccc(C(=O)O)c2)cc1Cl | . | -1.1 | . | . | 2.9 | 7.9
Cc1ccccc1SCCNC(=O)c1ccccc1Br | . | 5.2 | . | . | 7.7 | -2.2
CS(=O)(=O)Oc1ccc(Br)cc1/C=C1/N=C(c2ccco2)OC1=O | 8.4 | -5.5 | -15.2 | 49.4* | 20.4 | -0.7
Cc1cccc(-n2cnc3sc(C)c(C)c3c2=O)c1 | . | . | . | . | 14.7 | .
O=C(CC1Sc2ncnn2C1=O)Nc1ccc(Br)cc1 (configuration not stated) | 11.5 | -6.2 | -25.5 | -12.9 | -5.7 | 9.3
O=C(COC(=O)c1cccc(S(=O)(=O)N2CCc3ccccc32)c1)Nc1ncc(Cl)cc1Cl | 6.2 | 2.3 | -47.9 | -0.4 | 3.2 | -0.8
O=C(Nc1ccc(N2CCOCC2)c(Cl)c1)c1cccnc1 | 14.8 | 1.1 | -31.4 | -5.1 | . | 3.8
O=C(Nc1cccc(-c2nc3cccnc3s2)c1)C1c2ccccc2Oc2ccccc21 | 6.3 | -0.7 | -33.6 | -1.8 | . | -15.3
COc1ccc(OC)c(NC(=S)N2CCC(C(O)(c3ccccc3)c3ccccc3)CC2)c1 | 4.9 | -0.2 | -43.0 | -1.2 | -28.1 | -7.2
Cc1cc(-c2ccc([N+](=O)[O-])cc2)nc2ccccc12 | . | 0.0 | . | . | 1.1 | -4.9
CCCc1cc(-c2n[nH]c(=S)n2C(C)c2ccccc2)cs1 (configuration not stated) | 15.8 | -0.6 | 50.4* | 12.2 | 8.8 | 5.0
Cc1ccccc1Nc1nc2ccccc2s1 | 43.2* | -5.4 | -34.6 | -7.6 | -4.5 | 9.4
O=C(O)c1ccc(NC(=S)NC2CCCCC2)cc1 | 37.7 | 1.7 | -5.9 | 1.5 | 0.8 | -6.6
Cc1cc(C)nc(SCC(=O)Nc2ccc(Br)cn2)n1 | 18.0* | -4.7 | -41.2 | 3.5 | . | -1.0
O=C(c1ccc2c(=O)n3c(nc2c1)CCCCC3)N1CCN(C(c2ccccc2)c2ccccc2)CC1 | 42.4* | 2.7 | -12.4 | -12.8 | 1.1 | -33.9
COc1ccccc1NC(C#N)c1ccccc1OCc1ccccc1 (configuration not stated) | 21.6 | -0.2 | -29.2 | 30.5* | 2.4 | -1.6
S=C(Nc1ccc(Cl)c(Cl)c1)NC1CCCCC1 | 4.0 | -2.4 | -12.9 | -14.3 | -1.0 | -33.8
O=C(O)Cc1sc(-c2ccccc2)nc1-c1ccccc1 | 3.1 | 1.0 | -36.3 | -9.4 | -1.0 | 8.9
O=C(/C(=C/O)N=Nc1ccccc1)c1ccncc1 | 5.7 | 0.4 | 88.1* | -10.5 | 4.1 | 10.4
O=C(Nc1ccc(N2CCOCC2)c(Cl)c1)c1ccc([N+](=O)[O-])o1 | . | 25.8* | . | . | 12.3 | -40.2
SMILES | Measles CPE | HMGR II inh | Yeast growth inh | Yeast life ext | Rad51 HR inh | Arbovirus anti
CCn1c(SCC(=O)Nc2nc(-c3ccc(C)cc3)cs2)nnc1-c1ccccc1 | 29.1 | -7.0 | -26.3 | -7.5 | -2.6 | 8.1
Cc1cc(/C=C2/NC(=O)N(Cc3ccccc3F)C2=O)c(C)n1C(C)C | 3.7 | 0.0 | -36.5 | -0.6 | 18.9 | 5.8
CCCCc1oc2ccccc2c1C(=O)c1cc(I)c(OCCN(CC)CC)c(I)c1 | 15.6 | -2.0 | 99.0* | -9.8 | -3.1 | -44.5
O=C(CSC1=NS(=O)(=O)c2ccccc21)Nc1ccccc1 | 5.6 | -12.1 | 72.8* | -10.7 | 1.4 | 1.8
CCOc1ccc2nc(NC(=O)C3=NNC(=O)CC3)sc2c1 | . | -3.3 | . | . | -0.6 | -10.4
CC(C)(C)C1=C(C#N)C(c2ccc3c(c2)OCO3)C(C#N)=C(N)O1 (configuration not stated) | 2.6 | 11.4* | -13.8 | -7.4 | 5.5 | -4.9
O=C1c2ccccc2-c2onc3c(Oc4ccccc4)cc(O)c1c23 | 1.1 | -3.9 | -45.6 | 91.8* | . | -16.6
O=c1oc2ccccc2c2c1ncn2-c1ccccc1 | 2.3 | 2.4 | -13.7 | -5.1 | 7.2 | 17.2
CN(Cc1ccccc1)C(=O)CSc1nc2cc(C(=O)N3CCC(C(N)=O)CC3)ccc2c(=O)n1-c1ccccc1 | . | . | . | . | 28.7 | .
Cc1[nH]nc2ncc(C(=O)c3cc(F)ccc3O)cc12 | 4.5 | -1.1 | -14.6 | -23.4 | -6.0 | 10.7
O=C(CCSc1ccccc1)Nc1nnc(-c2cccs2)o1 | . | -2.8 | . | . | . | 3.2
COCCN(C(=O)Cc1cccs1)C(C(=O)NCc1ccc(OC)cc1)c1ccc(OC)cc1 (configuration not stated) | 39.8* | -1.9 | 2.5 | -6.7 | -4.0 | 4.2
CCc1cc2c(=O)c(Oc3ccccc3)c(C)oc2cc1O | 10.9 | 0.9 | -42.5 | 69.2* | -7.0 | -5.7
O=C(NCCCNCc1ccccc1)c1ccncc1 | 40.2* | -1.9 | -47.1 | -1.6 | 3.5 | 1.1
Oc1ccc(Cl)cc1Cc1cc(Cl)ccc1O | 16.1 | -0.9 | 83.7* | -7.0 | -1.7 | -44.5
COc1nc(Oc2ccc(=O)[nH]n2)nc(N2CCOCC2)n1 | 44.2* | -0.7 | 6.2 | -9.7 | 0.8 | 16.2
CC(=O)Nc1ccc(Nc2cc(C)nc3c(-c4ccccc4)c(C)nn23)cc1 | 93.0* | -2.2 | 2.7 | -6.8 | -30.6 | -1.6
C=CCCCCCCCC(=O)OC | . | -7.8 | . | . | 6.7 | -0.2
COc1cc(C2/C(=C(/O)c3ccc(F)cc3)C(=O)C(=O)N2CCCC(=O)O)ccc1O (configuration not stated) | 3.8 | -9.2 | -27.6 | -20.1 | 0.6 | 1.9
COCCN=c1scc(-c2ccco2)n1/N=C/c1ccc(O)c(O)c1O | . | 5.2 | . | . | -30.4 | -0.7
CCCCOc1cccc(C2(C(=O)O)CCCC2)c1 | 20.2 | -0.3 | -6.9 | 28.1* | -3.7 | 1.7
CC(=C1C(=O)c2ccccc2C1=O)N1CCN(C/C=C/c2ccccc2)CC1 | 3.4 | 0.5 | -1.6 | 57.3* | 5.4 | -4.2
NC(=O)c1ccc(-n2nnnc2SCC(=O)Nc2ccc(N3CCOCC3)c(Cl)c2)cc1 | 32.4* | -0.1 | -52.9 | -11.8 | . | 2.6
CN(C)c1nc(Oc2ccc(=O)[nH]n2)nc(N2CCOCC2)n1 | 3.7 | 1.4 | -15.4 | -16.1 | -5.9 | 8.7
COC(=O)c1c(C)[nH]c(-c2csc(N)n2)c1C | . | 0.3 | . | . | -25.9 | -19.7
C=CCn1c(SCC(=O)c2cc(C)n(CCOC)c2C)nc2sc(C)c(C)c2c1=O | 41.7* | -2.9 | -20.2 | -15.7 | 1.6 | -3.4
O=C(O)CCC(=O)Nc1ccc(C(=O)OCC(=O)c2ccc(Cl)cc2Cl)cc1 | . | -3.5 | . | . | 5.7 | -1.2
CCCn1c(SCC(=O)NCc2ccccc2)n[nH]c1=O | . | -1.4 | . | . | 7.2 | 11.2
